Screening results deposited in PubChem BioAssay by several laboratories.
An excerpt weighted towards active compounds, which were near 2.8% of everything screened.
NPY-Y1 antag: NPY-Y1 (human) receptor antagonism; P25929; HEK293-CNG Y1 cells, membrane potential fluorescence; NPY at EC95, then isoproterenol; inhibition, % at 3.6 µM; 1% of 200,000 active;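 active means inhibition above the campaign mean inhibition of all tested compounds plus 3 SD, cut at about 20% in these data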;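 further: 0% = DMSO wells given NPY plus isoproterenol and 100% = isoproterenol alone without NPY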
Target sequence (P25929 whole entry, looked up): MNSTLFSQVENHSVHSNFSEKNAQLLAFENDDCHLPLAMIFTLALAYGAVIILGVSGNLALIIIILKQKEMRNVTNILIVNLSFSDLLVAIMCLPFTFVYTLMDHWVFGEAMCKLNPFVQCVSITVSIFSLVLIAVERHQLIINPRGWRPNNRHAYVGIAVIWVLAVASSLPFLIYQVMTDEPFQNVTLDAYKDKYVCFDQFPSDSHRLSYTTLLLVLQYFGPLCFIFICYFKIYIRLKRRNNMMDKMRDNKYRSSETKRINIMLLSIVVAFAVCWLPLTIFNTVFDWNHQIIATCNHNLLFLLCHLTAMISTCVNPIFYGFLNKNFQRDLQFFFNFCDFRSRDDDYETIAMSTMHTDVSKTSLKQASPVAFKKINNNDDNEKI
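Material: Y1- and CNG-channel-expressing HEK293 cells / Probe or stimulus: NPY 25 nM then isoproterenol 1 µM plus Ro 20-1724 25 µM / Doses: 3.6 µM single dose, DMSO 0.4% / Schedule: compound incubation 1 h at room temperature, readout 45 min post-stimulation / Signal: membrane potential fluorescence / Benchmarks: isoproterenol-only wells as full block versus NPY-plus-isoproterenol wells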
NPY Y2 blocker: NPY-Y2 (human) receptor antagonism; P49146; NPY-Y2 expressing cells, antagonist mode; inhibition, % at 2.7 µM; 0.99% of 140,000 active; in the data active means inhibition above about 17%;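 further: 0% = vehicle with agonist challenge and 100% = reference antagonist with challenge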
NPY1 pot ag: human NPY-Y1 potentiation or agonism, primary screen | AID 1304 | NPY-Y1 expressing cells, potentiator/agonist activation | P25929 | activation, % at 3.6 µM | 0.37% of 220,000 active; in the data active means activation above about 33%, passing the limit was not always enough;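 further: cells stimulated with NPY at EC10 then isoproterenol at EC100; 0% = low agonist plus stimulus and 100% = saturating agonist plus stimulus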
EP2 antag: inhibitors of human EP2 prostaglandin E2 receptor | AID 1422 | P43116 | 0.52% of 260,000 active | inhibition, % at 25 µM | C6 glioma cells expressing human EP2, cAMP TR-FRET; cells stimulated with saturating PGE2;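 active means percent inhibition above 40 after rounding to a whole number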;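 further: rat C6 glioma host cells with rolipram phosphodiesterase inhibitor present; the protocol text gives 20 µM as final concentration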
NPY2 pot ag: potentiators or agonists of human neuropeptide Y receptor Y2; P49146; cells expressing NPY-Y2, potentiator/agonist read-out; activation, % at 3.6 µM; 0.45% of 220,000 active; in the data active means activation above about 27%;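 further: cells stimulated with NPY near EC25 plus isoproterenol at EC100; 0% = vehicle plus submaximal agonist and 100% = vehicle plus saturating agonist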
EP2 modulator: modulates human prostaglandin E2 receptor EP2 signaling; induction, % at 25 µM; EP2-expressing cells, cAMP HTRF FRET, PGE2 co-stimulation; P43116; 0.83% of 260,000 active;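 active means compounds whose cAMP rise, as percent of the full-agonist control response, exceeds 60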;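 further: rat C6 glioma line stably carrying human EP2 under a CMV promoter; the protocol text gives 20 µM as final concentration; 100% = response of wells given 1 µM PGE2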
NPY-Y1 antag ct: counter-screen for NPY-Y2 antagonists: human NPY-Y1 antagonism; shares compounds with NPY Y2 blocker; cell-based NPY-Y1 antagonism counterscreen; inhibition, % at 3.6 µM; 19% of 710 active; in the data active means inhibition above about 20%;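 further: cells challenged with NPY then isoproterenol with cAMP sensed through a CNG channel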
NPY-Y2 ant conf: human NPY-Y2 antagonism, confirmation; 32% of 710 active; AID 1257; shares compounds with NPY Y2 blocker; HEK293 NPY-Y2 CNG channel, membrane potential fluorescence; inhibition, % at 2.8 µM;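 active means mean inhibition of triplicate wells above the hit cutoff set in the primary screen, cut at about 17% in these data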;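 further: 0% = DMSO with NPY challenge and 100% = BIIE0246 high control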
The depositor's hits bear a star; · = no result shown.

SMILES	NPY-Y1 antag	NPY Y2 blocker	NPY1 pot ag	EP2 antag	NPY2 pot ag	EP2 modulator	NPY-Y1 antag ct	NPY-Y2 ant conf
Cc1cccc(/C(N)=N/OC(=O)COc2ccccc2Cl)c1	5	19*	-28	8	6	4	8	15
Cc1ccc(-c2cc(C(=O)Nc3ccc4c(c3)OCCO4)c3ccccc3n2)cc1	18	27*	-79	8	-81	-5	18	39*
CCC(C)(C)n1nnnc1C(c1ccc(C(F)(F)F)cc1)N1CCC(C)CC1 (configuration not stated)	·	·	·	4	·	77*	·	·
Cc1ccc(C)c(NS(=O)(=O)c2cc(C(=O)Nc3ccccc3-c3ccccc3)ccc2C)c1	5	22*	18	7	-41	53	0	117*
Cc1cc([N+](=O)[O-])cc(C)c1OCC(=O)N/N=C/c1ccc(OC(=O)c2ccccc2)cc1	-2	20*	-4	5	4	-50	3	17
c1cncc(Nc2nc(-c3ccncc3)cs2)c1	-6	-7	19	1	15	5	·	·
Cc1ccccc1OCc1nc(-c2ccccc2)no1	2	5	-31	8	3	2	·	·
COc1ccc(C(O)CN2CCC(O)(c3cccc(C(F)(F)F)c3)CC2)cc1 (configuration not stated)	·	·	·	7	·	-60	·	·
O=C(NCC1CCCO1)c1nc2c(nnn2Cc2ccccc2Cl)c(=O)[nH]1 (configuration not stated)	4	18*	-20	2	-20	7	5	6
CC(C)N(C(=O)CSc1nc2ccccc2n1Cc1ccccc1F)C(C)C	13	17*	-14	6	3	12	14	6
CCN(CC)C1CCCCC1NS(=O)(=O)c1ccc(Cl)cc1 (configuration not stated)	-3	2	-4	8	-12	2	·	·
Cc1cccc(C)c1NC(=O)CN1C(=O)C(C)(C)Oc2ccc(C(=O)NC3CCCC3)cc21	·	·	·	6	·	10	·	·
CCC(=O)Nc1nonc1-c1nc2ccccc2n1Cc1cccc2ccccc12	19	18*	-108	9	-57	30	26*	41*
CCOC(=O)c1c(CC(C)C)csc1NC(=O)C(C)C	5	2	9	10	-12	48	·	·
COC(=O)c1cc(-c2ccc(OC)c(OC)c2)on1	12	28*	-36	9	-23	58	28*	50*
COc1ccc(NC(=O)c2ccc(N(C)S(C)(=O)=O)cc2)cc1OC	-2	1	-6	7	-6	-41	·	·
CCCn1c2ccccc2c2nnc(SCc3[nH]c(=O)[nH]c3C(=O)CCCCC(=O)OCC)nc21	1	8	-22	13	9	6	·	·
O=C(O)C1CCCN(C(=O)NCc2ccccc2)C1 (configuration not stated)	0	1	21	12	0	-1	·	·
OC1(CC#CCN2CCC(c3ccccc3)C2)c2ccccc2-c2ccccc21 (configuration not stated)	·	·	·	14	·	-119	·	·
Cc1sc2ncnc(SCC#N)c2c1C	0	3	-7	23	-5	49	·	·
COc1ccc(OC)c(-c2cc(C(=O)N3CCCc4ccccc43)no2)c1	19	17*	-33	3	-31	27	10	5
COc1ccccc1NC(=O)c1cc2ccc(O)cc2oc1=O	·	·	·	7	·	-23	·	·
O=C(NC1CCCCCC1)c1ccc(S(=O)(=O)NCc2ccco2)cc1	17	21*	-14	7	-11	12	12	6
O=C(O)/C=C/c1cccc(NC(=O)c2ccc(Cl)cc2)c1	5	·	0	10	-4	30	·	·
O=C(O)c1cc(Cl)c2ccccc2c1O	8	20*	-31	12	-23	-4	21*	11
SMILES	NPY-Y1 antag	NPY Y2 blocker	NPY1 pot ag	EP2 antag	NPY2 pot ag	EP2 modulator	NPY-Y1 antag ct	NPY-Y2 ant conf
O=C(C(Sc1ccccc1)c1ccccc1)N1CCN(c2ccccc2)CC1 (configuration not stated)	12	19*	-3	3	0	-18	16	9
CCOC(=O)C1CCCN(Cc2ccccc2C)C1 (configuration not stated)	1	17*	9	4	1	17	0	0
CCc1nn(CC(=O)N(Cc2ccncc2)C2CC2)c(=O)c2cc3ccsc3n12	·	·	·	·	·	11	·	·
O=C(/C=C/c1ccc(Cl)cc1Cl)NCCSc1ccccc1	3	10	-6	12	-23	-64	·	·
c1ccc(-c2cn3c(-c4ccccn4)c(-c4ccccn4)nnc3n2)cc1	·	·	·	·	·	-29	·	·
Cc1cccc(C)c1NC(=O)CCCSc1nnc(-c2ccc(Cl)cc2)n1-c1ccccc1	2	18*	-9	5	1	10	3	12
O=C(c1ccccc1)N1CCN(C2CCCCCC2)CC1	6	8	-17	2	0	-3	·	·
CCC(C)(C)n1nnnc1C(c1cc2cc(C)cc(C)c2[nH]c1=O)N1CCCCC1 (configuration not stated)	·	·	·	7	·	-3	·	·
O=[N+]([O-])c1cccc(-c2csc(Nc3ccccc3)n2)c1	2	·	22	8	18	28	·	·
C[N+]1([C@H](CO)Cc2c[nH]c3ccccc23)Cc2ccccc2C1	·	·	·	50*	·	19	·	·
CC(C)(C)NC(=O)C(c1ccc(F)cc1)N(Cc1ccco1)C(=O)Cn1nnc(-c2cccs2)n1 (configuration not stated)	6	24*	-54	3	-17	12	12	12
COC(=O)c1ccc(C(C(=O)NC2CCCCC2)N(Cc2ccc(F)cc2)C(=O)Cc2cccs2)cc1 (configuration not stated)	-4	19*	-8	4	-12	41	7	9
CN(C)c1ccc(N=Cc2nc(-c3ccccc3)oc2OC(=O)c2cccc(Cl)c2)cc1	-5	1	11	10	7	35	·	·
CCCC(c1nnnn1C(C)(C)CC)N1CCN(C2CCCC2)CC1 (configuration not stated)	19	25*	-21	13	-23	12	15	8
CS(=O)(=O)N1CCN(S(C)(=O)=O)CC1	·	·	·	5	·	-21	·	·
C=CCNCc1cccn1-c1sc2c(c1C#N)CCCC2	9	18*	8	4	4	2	8	11
Cc1nc2ccccc2c(=O)n1CCCN1CCOCC1	·	·	5	4	2	34	·	·
CN(C)C(=O)C(CCN1CCC(O)(c2ccc(Cl)cc2)CC1)(c1ccccc1)c1ccccc1	19	25*	-39	12	0	11	15	28*
